From ChEMBL document CHEMBL4373657, “Derivatives of a new heterocyclic system - pyrano[3,4-c][1,2,4]triazolo[4,3-a]pyridines: synthesis, docking analysis and neurotropic activity” (Medchemcomm, 2019)
Activity calls are given as the source filed them. No cut-off for these calls is given here.

Key:
Rattus norvegicus [1] = experiment: Antianxiety activity in Wistar rat assessed as vertical movement of animals at 50 mg/kg, ip measured for 5 mins by open field test; assay type: functional, organism-based
Outline: (§1)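 Male Wistar rats (120–140 g), n = 8 per compound, control and reference. Single i.p. dose of 50 mg kg–1 as a suspension in methylcarboxycellulose with Tween-80; controls received emulsifier. Daytime, natural light. Over 5 min, horizontal movements, rearings (vertical movements) and cell sniffings were counted.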

[2] = Neurotoxicity in mouse assessed as myorelaxation at 50 to 100 mg/kg, ip measured for 2 mins by rotarod test; assay type: toxicity, organism-based; settings: in vivo
Outline: (§2)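 Mice dosed i.p. at 50–100 mg kg–1; reference drugs given at effective anticonvulsant doses. Mice were placed on a corrugated rubber-coated metal rod rotating at 5 rpm, and the number staying on for 2 min was counted. TD50 was derived by Litchfield–Wilcoxon probit analysis.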

Mus musculus [3] = experiment: Antidepressant activity in mouse assessed as total time of active swimming at 50 mg/kg, ip measured for 6 mins by forced swimming test (reference value: 282 secs); assay type: functional
Outline: (§3)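 Each mouse swam in a glass container (22 cm high, 14 cm diameter) one-third filled with water, under natural light. Over 6 min, latency to first immobilization, total immobilization time and total active swimming time were recorded.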

Mus musculus [4] = experiment: Anticonvulsant activity in mouse assessed as MES-induced tonic seizures at 10 to 100 mg/kg, ip administered 45 mins before electrical stimulation; assay type: functional, organism-based
Outline: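 Mice, 8 per dose. Compounds given i.p. at 10, 25, 50, 75 or 100 mg kg–1 in carboxymethylcellulose/Tween-80 suspension, 45 min before maximal electroshock (50 mA, 0.2 s, 50 imp s–1); controls received emulsifier. Endpoint was prevention of the tonic-extensor phase.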

[5] = Neurotoxicity in mouse assessed as motor coordination at 50 to 100 mg/kg, ip by rotarod test; assay type: toxicity, organism-based; settings: in vivo; outline: as §2
Mus musculus [6] = experiment: Antianxiety activity in mouse assessed as time spent in closed arms at 50 mg/kg, ip measured for 5 mins by elevated plus maze test (reference value: 278.2 secs); assay type: functional
Mus musculus [7] = experiment: Antianxiety activity in mouse assessed as increase in time spent in open arms at 50 mg/kg, ip measured for 5 mins by elevated plus maze test; assay type: functional
Mus musculus [8] = experiment: Anticonvulsant activity in mouse assessed as MES-induced […] seizures at 10 to 100 mg/kg, ip administered 45 mins before electrical stimulation; assay type: functional, organism-based
Mus musculus [9] = experiment: Antidepressant activity in mouse assessed as total time of immobilization at 50 mg/kg, ip measured for 6 mins by forced swimming test (reference value: 81 secs); assay type: functional; outline: as §3
Mus musculus [10] = experiment: Anticonvulsant activity in ip dosed mouse assessed as reduction in PTZ-induced clonic seizures administered 45 mins before PTZ stimulation; assay type: functional
Outline: (§4)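 Outbred mice (18–22 g), 8 per dose. Compounds given i.p. at 10–100 mg kg–1 as a carboxymethylcellulose/Tween-80 suspension, 45 min before s.c. pentylenetetrazole 90 mg kg–1; controls received emulsifier. Endpoint was prevention of clonic seizures. ED50 was derived by Litchfield–Wilcoxon probit analysis.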

[11] = Neurotoxicity in ip dosed mouse assessed as myorelaxation measured for 2 mins by rotarod test; assay type: toxicity, organism-based; settings: in vivo
Outline: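 Mice were placed on a corrugated rubber-coated metal rod rotating at 5 rpm, and the number staying on for 2 min was counted. TD50 was derived by Litchfield–Wilcoxon probit analysis.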

Mus musculus [12] = experiment: Anticonvulsant activity in mouse assessed as proportion of animals displaying reduction in PTZ-induced clonic seizures at 50 mg/kg, ip administered 45 mins before PTZ stimulation relative to control; assay type: functional; design: scale not given: the % may be the effect or the level left; outline: as §4
[13] = Neurotoxicity in ip dosed mouse assessed as maximum tolerated dose by rotarod test; assay type: toxicity, organism-based; settings: in vivo
Outline: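 Mice given compounds i.p. at […] to 1800 mg/kg to establish the maximal tolerated dose.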

Mus musculus [14] = experiment: Antidepressant activity in mouse assessed as latent period of first immobilization at 50 mg/kg, ip measured for 6 mins by forced swimming test (reference value: 92 secs); assay type: functional; outline: as §3
Rattus norvegicus [15] = experiment: Antianxiety activity in Wistar rat assessed as horizontal movement of animals at 50 mg/kg, ip measured for 5 mins by open field test; assay type: functional, organism-based; outline: as §1
Mus musculus [16] = experiment: Anticonvulsant activity in mouse assessed as reduction in PTZ-induced clonic seizures at 25 mg/kg, ip administered 45 mins before PTZ stimulation; assay type: functional, organism-based; outline: as §4
Rattus norvegicus [17] = experiment: Antianxiety activity in Wistar rat assessed as increase in number of sniffing cell examinations at 50 mg/kg, ip measured for 5 mins by open field test; assay type: functional, organism-based; outline: as §1
[18] = Protection index, ratio of TD50 for neurotoxicity in ip dosed mouse to ED50 for anticonvulsant activity in ip dosed mouse; assay type: toxicity, organism-based; settings: in vivo, read-out: Ratio TD50/ED50
Mus musculus [19] = experiment: Sedative activity in mouse assessed as time spent in center at 50 mg/kg, ip measured for 5 mins by elevated plus maze test (reference value: 21.8 secs); assay type: functional

Structure (SMILES) | Activity (Rattus norvegicus [1]) | Activity [2] | Time (Mus musculus [3]) | Activity (Mus musculus [4]) | Activity [5] | Time (Mus musculus [6]) | Time (Mus musculus [7]) | Activity (Mus musculus [8]) | Time (Mus musculus [9]) | ED50 (Mus musculus [10]) | TD50 at 2 min [11] | Activity (Mus musculus [12]) | MTD [13] | Time (Mus musculus [14]) | Activity (Rattus norvegicus [15]) | anticonvulsant activity (active/inactive) (Mus musculus [16]) | Activity (Rattus norvegicus [17]) | selectivity ratio [18] | Time (Mus musculus [19])
CC1(C)Cc2c(C#N)c(Nc3ccccc3)n3c(SCC(=O)N(c4ccccc4)c4ccccc4)nnc3c2CO1 | inactive | Non-Toxic | 317 s | inactive | Non-Toxic | 133 s | 88 s | inactive | 43 s | 21 mg/kg | 580 mg/kg | 80% | 1250 mg/kg | 162 s | inactive | Active | Active | 27.6 | 79 s
CCCCN(CCCC)C(=O)CSc1nnc2c3c(c(C#N)c(Nc4ccccc4)n12)CC(C)(C)OC3 |  | Non-Toxic |  | inactive | Non-Toxic |  |  | inactive |  |  | > 500 mg/kg | 20% | 1000 mg/kg |  |  |  |  |  | 
CC1(C)Cc2c(C#N)c(Nc3ccccc3)n3c(SCC(=O)Nc4ccc(Cl)c(Cl)c4)nnc3c2CO1 |  | Non-Toxic |  | inactive | Non-Toxic |  |  | inactive |  |  | > 500 mg/kg | 20% | 1150 mg/kg |  |  |  |  |  | 
COc1cccc(NC(=O)CSc2nnc3c4c(c(C#N)c(Nc5ccc(C)cc5)n23)CC(C)(C)OC4)c1 |  | Non-Toxic |  | inactive | Non-Toxic |  |  | inactive |  |  | > 500 mg/kg | 40% | 1100 mg/kg |  |  |  |  |  | 
Cc1ccc(Nc2c(C#N)c3c(c4nnc(SCc5ccc([N+](=O)[O-])cc5)n24)COC(C)(C)C3)cc1 |  | Non-Toxic |  | inactive | Non-Toxic |  |  | inactive |  |  | > 500 mg/kg | 40% | 1200 mg/kg |  |  |  |  |  | 
CC1(C)Cc2c(C#N)c(Nc3ccccc3)n3c(SCC(=O)c4ccc([N+](=O)[O-])cc4)nnc3c2CO1 |  | Non-Toxic |  | inactive | Non-Toxic |  |  | inactive |  |  | > 520 mg/kg | 40% | 1250 mg/kg |  |  |  |  |  | 
CCOC(=O)C(Sc1nnc2c3c(c(C#N)c(Nc4ccccc4)n12)CC(C)(C)OC3)c1ccccc1 (configuration not stated) | inactive | Non-Toxic | 284 s | inactive | Non-Toxic | 199 s | 6 s | inactive | 76 s | 44 mg/kg | 520 mg/kg | 60% | 1200 mg/kg | 156 s | inactive | Active | Active | 11.8 | 95 s
COc1ccc(NC(=O)CSc2nnc3c4c(c(C#N)c(Nc5ccc(C)cc5)n23)CC(C)(C)OC4)cc1 |  | Non-Toxic |  | inactive | Non-Toxic |  |  | inactive |  |  | > 500 mg/kg | 40% | 1250 mg/kg |  |  |  |  |  | 
Cc1ccc(Nc2c(C#N)c3c(c4nnc(SCC(=O)c5ccc([N+](=O)[O-])cc5)n24)COC(C)(C)C3)cc1 |  | Non-Toxic |  | inactive | Non-Toxic |  |  | inactive |  |  | > 500 mg/kg | 40% | 1250 mg/kg |  |  |  |  |  | 
COc1ccc(CSc2nnc3c4c(c(C#N)c(Nc5ccc(C)cc5)n23)CC(C)(C)OC4)cc1 | inactive | Non-Toxic | 289 s | inactive | Non-Toxic | 200.6 s | 11.4 s | inactive | 71 s | 44 mg/kg | 600 mg/kg | 60% | 1500 mg/kg | 158 s | inactive | Active | Active | 13.6 | 88 s
Cc1cccc(NC(=O)CSc2nnc3c4c(c(C#N)c(Nc5ccccc5)n23)CC(C)(C)OC4)c1 |  | Non-Toxic |  | inactive | Non-Toxic |  |  | inactive |  |  | > 500 mg/kg | 20% | 1300 mg/kg |  |  |  |  |  | 
Cc1ccc(Nc2c(C#N)c3c(c4nnc(SCc5ccccc5Cl)n24)COC(C)(C)C3)cc1 |  | Non-Toxic |  | inactive | Non-Toxic |  |  | inactive |  |  | > 500 mg/kg | 40% | 1350 mg/kg |  |  |  |  |  | 
CC1(C)Cc2c(C#N)c(Nc3ccccc3)n3c(SCC(=O)c4ccc(Cl)cc4)nnc3c2CO1 |  | Non-Toxic |  | inactive | Non-Toxic |  |  | inactive |  |  | > 500 mg/kg | 20% | 1150 mg/kg |  |  |  |  |  | 
